Counter-ions that a name gives are not always drawn. Calls of active or inactive are those of the source. The rule behind the calls is not given here. Bounds are passed on as bounds.

This is an account of results in ChEMBL document CHEMBL1955767, “Synthesis and biological evaluation of piperidine-substituted triazine derivatives as HIV-1 non-nucleoside reverse transcriptase inhibitors” (Eur J Med Chem, 2012).

Data set [1] deals with Human immunodeficiency virus 1. Put plainly: Antiviral activity against HIV1 3B infected in human MT4 cells assessed as protection against virus-induced cytotoxicity after 5 days by MTT assay. The note with it: Human immunodeficiency virus 1, 3B, MT4, 120 h. Type of data set: functional, organism-based. The gist of the method:
(§1)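 MT-4 cells (6×10^5 cells/mL) infected with HIV-1 IIIB or HIV-2 ROD at 100–300 CCID50. Compounds added at 10× stock as serial fivefold dilutions in triplicate, with untreated infected and mock-infected controls run alongside. Viability read by MTT reduction at 540 and 690 nm 5 days post-infection, using the median OD of three wells.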

The nature of data set [2]: Cytotoxicity against human MT4 cells after 5 days by MTT assay. The format is cell-based. The gist of the method: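 Mock-infected MT-4 cells (6×10^5 cells/mL) received serial fivefold compound dilutions in triplicate, run in parallel with the infected series. After 5 days, viability measured by MTT formazan absorbance at 540 and 690 nm, using the median OD of three wells.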

Data set [3] in a line: Selectivity index, ratio of CC50 for human MT4 cells to EC50 for HIV1 3B. Type of data set: toxicity, cell-based. The note with it: read-out: Ratio CC50/EC50. The method in brief:
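Ratio CC50/EC50, both taken from the same 5-day MTT run in MT-4 cells. CC50 is from mock-infected wells.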

The subject of data set [4] is Human immunodeficiency virus 2. Put plainly: Antiviral activity against HIV2 ROD infected in human MT4 cells assessed as inhibition of viral replication. The note with it: ISOLATE ROD. Type of data set: functional, organism-based. The gist of the method:
as §1

Data set [5] concerns Human immunodeficiency virus 1. Put plainly: Antiviral activity against HIV1 expressing reverse transcriptase K103N/Y181C mutant infected in human MT4 cells assessed as protection against virus-induced cytotoxicity after 5 days by MTT assay. Type of data set: functional, organism-based. The note with it: Human immunodeficiency virus 1, MT4, 120 h. The gist of the method:
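MT-4 cells, in exponential growth, pelleted and resuspended at 6×10^5 cells/mL, then infected or mock-infected. Compound added at start as serial fivefold dilutions in triplicate wells. Viability read by MTT reduction to formazan at 540 and 690 nm after 5 days.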

In data set [6] the target is Human immunodeficiency virus type 1 reverse transcriptase (Human immunodeficiency virus 1, UniProt Q72547). Nature of the data set: Inhibition of HIV1 reverse transcriptase assessed as incorporation of biotin-dUTP into poly(rA)-oligo(dT). The method in brief: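 ELISA-format RT kit with a poly(rA)-oligo(dT) homopolymer template/primer bound to the plate. Wild-type HIV-1 RT activity measured as biotin-dUTP incorporation into the template.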

In the case of `CNc1nc(Nc2c(C)cc(C)cc2C)nc(NC2CCN(Cc3ccc(F)cc3)CC2)n1`, the EC50 was found to be 0.0102 µM in data set [1] and 4.9 µM in data set [5]. In addition, half-maximal cytotoxicity in data set [2] (CC50 at 120 h) was put at 25.6 µM. The selectivity ratio in data set [3] turned out to be 2880. The outcome in data set [4] was inactive.
For `CNc1nc(Nc2c(C)cc(C)cc2C)nc(NC2CCN(Cc3ccc([N+](=O)[O-])cc3)CC2)n1`, the EC50 in data set [1] is 0.0082 µM; in data set [5], no less than 2.6 µM. This compound returned a CC50 at 120 h in data set [2] of 10.2 µM. Also, in data set [3], the selectivity ratio came to 1230. Also, the result in data set [4] was inactive.
For the compound `COc1nc(Nc2c(C)cc(C)cc2C)nc(NC2CCN(Cc3ccc(C#N)cc3)CC2)n1`, the EC50 in data set [1] stood at 0.0092 µM; in data set [5] it was 1.6 µM. In data set [2], this compound gave a CC50 at 120 h of 14.6 µM. Besides, the selectivity ratio in data set [3] is 1600. In data set [4], the result was inactive. In data set [6], the IC50 is 1.77 µM.
`CNc1nc(Nc2c(C)cc(C)cc2C)nc(NC2CCN(Cc3ccc(OC)cc3)CC2)n1`: the EC50 in data set [1] was 0.0095 µM; in data set [5], 5.8 µM. It took 22.1 µM to reach half-maximal cytotoxicity in data set [2] (CC50 at 120 h). Moreover, the selectivity ratio in data set [3] worked out at 2310. In addition, the result in data set [4] was inactive.
With `CNc1nc(Nc2c(C)cc(C)cc2C)nc(NC2CCN(Cc3cccc(C#N)c3)CC2)n1`, the values for the EC50 in data set [1] and in data set [5] were 0.007 µM and 4.6 µM, respectively. Also, the CC50 at 120 h in data set [2] is 23 µM. The selectivity ratio in data set [3] was determined as 3240. For the same compound, in data set [4], the outcome was inactive. Further, the IC50 in data set [6] worked out at 1.97 µM.
For the compound `CNc1nc(Nc2c(C)cc(C)cc2C)nc(NC2CCN(C(=O)c3ccc(O)cc3)CC2)n1`, the EC50 in data set [1] is 0.932 µM; in data set [5], greater than 55.4 µM. It took 55.4 µM to reach half-maximal cytotoxicity in data set [2] (CC50 at 120 h). Moreover, the selectivity ratio in data set [3] amounted to 60. Also, the outcome in data set [4] was inactive.
Consider `COc1nc(Nc2c(C)cc(C)cc2C)nc(NC2CCN(C(=O)c3ccc([N+](=O)[O-])cc3)CC2)n1`, for which the EC50 was 4.37 µM in data set [1] and greater than 25.2 µM in data set [5]. Also, in data set [2], the CC50 at 120 h was no less than 25.2 µM. Moreover, the selectivity ratio in data set [3] was no less than 6. In addition, in data set [4], the result was inactive.
As for `CNc1nc(Nc2c(C)cc(C)cc2C)nc(NC2CCN(C(=O)c3ccc(C(=O)O)cc3)CC2)n1`, the EC50 in data set [1] is no less than 127 µM; in data set [5], greater than 255 µM. This compound returned a CC50 at 120 h in data set [2] of no less than 255 µM. In addition, the selectivity ratio in data set [3] was no less than 2. For the same compound, in data set [4], the outcome was inactive.
In the same order, the values of `CNc1nc(Nc2c(C)cc(C)cc2C)nc(NC2CCN(C(=O)c3ccccc3)CC2)n1` are 0.224 µM, greater than 30.9 µM, 30.9 µM, 132 and “inactive”.
In the same order, the values of `COc1nc(Nc2c(C)cc(C)cc2C)nc(NC2CCN(C(=O)c3ccc(O)cc3)CC2)n1` are 1.66 µM, greater than 121 µM, 121 µM, 73 and “inactive”.
Consider `Cc1ccnc2c1NC(=O)c1cccnc1N2C1CC1` [NEVIRAPINE], for which the EC50 in data set [1] was found to be 0.0901 µM; in data set [5] it was 11.2 µM. The CC50 at 120 h in data set [2] is greater than 15 µM.
For the compound `COc1nc(Nc2c(C)cc(C)cc2C)nc(NC2CCN(C(=O)c3ccccc3)CC2)n1`, the EC50 was 1.79 µM in data set [1] and greater than 28.8 µM in data set [5]. The compound also yielded a CC50 at 120 h in data set [2] of 28.8 µM. In addition, the selectivity ratio in data set [3] came out at 16. The result in data set [4] was inactive.
On to `CNc1nc(Nc2c(C)cc(C)cc2C)nc(NC2CCN(Cc3ccccc3)CC2)n1`, for which the EC50 in data set [1] turned out to be 0.0088 µM; in data set [5], 5 µM. Also, the CC50 at 120 h in data set [2] was 28.4 µM. In addition, the selectivity ratio in data set [3] came to 3190. Also, the result in data set [4] was inactive. In data set [6], the IC50 is 2.46 µM.
On to `COc1nc(Nc2c(C)cc(C)cc2C)nc(NC2CCN(C(=O)c3ccc(C(=O)O)cc3)CC2)n1`, for which the EC50 was 36.2 µM in data set [1] and greater than 149 µM in data set [5]. In addition, the CC50 at 120 h in data set [2] was no less than 149 µM. Also, in data set [3], the selectivity ratio was no less than 4. Also, in data set [4], the outcome was inactive.
In data set [2], `O=C1Nc2ccc(Cl)cc2[C@@](C#CC2CC2)(C(F)(F)F)O1` [EFAVIRENZ] showed a CC50 at 120 h greater than 6.3 µM. In addition, the selectivity ratio in data set [3] is greater than 1190. Besides, the EC50 in data set [5] was determined as 0.57 µM.
In the case of `COc1nc(Nc2c(C)cc(C)cc2C)nc(NC2CCN(Cc3ccccc3C#N)CC2)n1`, the values for the EC50 in data set [1] and in data set [5] were 0.0192 µM and 6.7 µM, respectively. In data set [2], the CC50 at 120 h is 28 µM. For the same compound, the selectivity ratio in data set [3] is 1460. For the same compound, in data set [4], the result was inactive.
As to `COc1nc(Nc2c(C)cc(C)cc2C)nc(NC2CCN(Cc3ccccc3)CC2)n1`, the EC50 in data set [1] worked out at 0.0113 µM; in data set [5], 4.8 µM. In data set [2], this compound returned a CC50 at 120 h of 28.6 µM. Besides, in data set [3], the selectivity ratio came to 2510. For the same compound, the result in data set [4] was inactive.
`Cc1cn([C@H]2C[C@H](N=[N+]=[N-])[C@@H](CO)O2)c(=O)[nH]c1=O` [ZIDOVUDINE]: the figures for the EC50 in data set [1] and in data set [5] were 0.0206 µM and 0.0086 µM, respectively. The compound also showed a CC50 at 120 h in data set [2] of 250 µM. Further, the selectivity ratio in data set [3] was found to be 12200.
Regarding `Cc1cc(C#N)cc(C)c1Oc1nc(Nc2ccc(C#N)cc2)nc(N)c1Br` [ETRAVIRINE], the CC50 at 120 h in data set [2] is greater than 4.6 µM. Besides, in data set [5], the EC50 amounted to 0.026 µM.
For `CC(C)Nc1cccnc1N1CCN(C(=O)c2cc3cc(NS(C)(=O)=O)ccc3[nH]2)CC1` [DELAVIRDINE MESYLATE], the figures for the EC50 in data set [1] and in data set [5] were 0.0326 µM and greater than 36.2 µM, respectively. The same compound showed a CC50 at 120 h in data set [2] greater than 36.2 µM. Moreover, the selectivity ratio in data set [3] is greater than 1100.
For the compound `COc1nc(Nc2c(C)cc(C)cc2C)nc(NC2CCN(Cc3ccc([N+](=O)[O-])cc3)CC2)n1`, the EC50 was 0.0094 µM in data set [1] and no less than 6.1 µM in data set [5]. Besides, the CC50 at 120 h in data set [2] is 15.4 µM. Besides, the selectivity ratio in data set [3] came out at 1640. The outcome in data set [4] was inactive.
The like results for `CNc1nc(Nc2c(C)cc(C)cc2C)nc(NC2CCN(Cc3ccc(C#N)cc3)CC2)n1` were, in that order, 0.0085 µM, 1.3 µM, 10 µM, 1190 and “inactive”.
Regarding `COc1nc(Nc2c(C)cc(C)cc2C)nc(NC2CCN(Cc3cccc(C#N)c3)CC2)n1`, the values for the EC50 in data set [1] and in data set [5] were 0.0098 µM and 4.6 µM, respectively. The compound further showed a CC50 at 120 h in data set [2] of 23.5 µM. For the same compound, the selectivity ratio in data set [3] is 2380. The outcome in data set [4] was inactive.
On to `Nc1ccn([C@H]2CC[C@@H](CO)O2)c(=O)n1` [ZALCITABINE], for which the EC50 in data set [1] was 1.04 µM. The CC50 at 120 h in data set [2] is greater than 94.7 µM. In addition, the selectivity ratio in data set [3] was greater than 93.
Take `COc1nc(Nc2c(C)cc(C)cc2C)nc(NC2CCN(Cc3ccc(F)cc3)CC2)n1`: the EC50 was determined as 0.0115 µM in data set [1] and 6.5 µM in data set [5]. This compound also showed a CC50 at 120 h in data set [2] of 24.7 µM. Further, the selectivity ratio in data set [3] worked out at 2140. In addition, the outcome in data set [4] was inactive.
In the case of `CNc1nc(Nc2c(C)cc(C)cc2C)nc(NC2CCN(Cc3ccccc3C#N)CC2)n1`, the EC50 in data set [1] came to 0.0099 µM; in data set [5] it was 4.6 µM. Besides, the CC50 at 120 h in data set [2] was 24.7 µM. Also, the selectivity ratio in data set [3] was determined as 2500. Also, the outcome in data set [4] was inactive.
Take `CNc1nc(Nc2c(C)cc(C)cc2C)nc(NC2CCN(C(=O)c3ccc([N+](=O)[O-])cc3)CC2)n1`: the EC50 in data set [1] was 1.79 µM; in data set [5], greater than 33.2 µM. Also, the CC50 at 120 h in data set [2] turned out to be 33.2 µM. Further, in data set [3], the selectivity ratio amounted to 18. In addition, in data set [4], the outcome was inactive.
On to `COc1ccc(CN2CCC(Nc3nc(Nc4c(C)cc(C)cc4C)nc(OC)n3)CC2)cc1`, for which the EC50 in data set [1] amounted to 0.0097 µM; in data set [5], 7.4 µM. The compound also registered a CC50 at 120 h in data set [2] of 19.8 µM. Moreover, the selectivity ratio in data set [3] was 2040. In data set [4], the result was inactive.
